TPT1 inhibitor – blocks Candida albicans tRNA 2'-phosphotransferase; inhibition, % at 5 µM; AID 1962; recombinant caTPT1, FP RNA substrate dephosphorylation; 0.81% of 300,000 active;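 active = inhibition above the mean of all tested compounds plus 3 SD, set per screening campaign, cut at about 24% in these data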;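 note: plate controls were DMSO alone for no effect and ferristatin control at 100 nM for full effect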
Rpn11 block – inhibitors of human proteasome Rpn11; 0.59% of 360,000 active; human 26S proteasome, Ub4-pepOG fluorescence polarization; 20S core pre-blocked with epoxomicin; AID 588493; inhibition, % at 20 µM;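 active = inhibition at 20 µM, scaled to each plate's controls, above about 33%, limit read from the data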
Target sequence (O00487 whole entry, looked up): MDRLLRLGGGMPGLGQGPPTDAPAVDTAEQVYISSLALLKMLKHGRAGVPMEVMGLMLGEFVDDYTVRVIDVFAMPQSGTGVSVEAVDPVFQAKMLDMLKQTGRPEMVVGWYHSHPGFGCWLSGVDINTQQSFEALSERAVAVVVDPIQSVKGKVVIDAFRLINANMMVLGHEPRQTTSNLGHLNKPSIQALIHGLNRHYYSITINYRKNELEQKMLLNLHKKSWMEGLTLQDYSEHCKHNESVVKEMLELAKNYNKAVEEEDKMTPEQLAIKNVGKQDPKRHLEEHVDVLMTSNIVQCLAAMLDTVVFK
IDE act – IDE (human) activation, cell-based | HEK cells, FAbeta-B cleavage, fluorescence polarization; 0% vehicle, 100% cell-free pure enzyme wells | activation, % at 5.96 µM | 0.073% of 340,000 active | AID 493087;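 active = activation above the mean of all tested compounds plus 3 SD, set per screening campaign, cut at about 17% in these data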
CSN deneddyl inh – blocks human CSN-mediated cullin deneddylation; AID 651999; inhibition, % at 12.5 µM; Q92905; Purified CSN, SCF-Nedd8-OG deneddylation, fluorescence polarization; 0.38% of 360,000 active;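 active = pattern-corrected inhibition above about 35%, with an unprinted fluorescence ratio check between 0.5 and 1.5, limit read from the data, passing the limit was not always enough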;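 note: 0% = enzyme with substrate and 100% = substrate without enzyme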
Target sequence (Q92905 whole entry, looked up, one chain of several): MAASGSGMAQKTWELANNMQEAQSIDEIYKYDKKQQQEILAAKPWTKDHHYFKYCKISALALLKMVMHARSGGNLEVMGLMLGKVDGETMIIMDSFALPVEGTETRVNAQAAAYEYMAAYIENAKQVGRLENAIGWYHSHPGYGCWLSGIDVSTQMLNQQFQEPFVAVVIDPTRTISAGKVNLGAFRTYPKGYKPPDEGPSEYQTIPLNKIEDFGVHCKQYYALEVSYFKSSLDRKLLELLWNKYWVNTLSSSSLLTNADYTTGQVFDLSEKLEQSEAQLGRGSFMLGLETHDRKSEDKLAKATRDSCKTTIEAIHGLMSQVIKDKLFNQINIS
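Assay system: HEK293T-derived human Csn5 enzyme; quantity: 0.24 nM enzyme; medium: Tris/NaCl/DTT buffer, pH 7.5; also added: substrate SCFSkp2-Nedd8OG, 10 nM; doses: 12.5 µM compound; schedule: 90 min reaction at room temperature; signal: FP; read-out: % inhibition of substrate cleavage by Csn5; benchmarks: substrate-only high control, full reaction low control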
HNF4A DNA FP – change in binding of human HNF4 alpha to DNA; HNF4a-FITC DNA binding, fluorescence polarization, 1 h; activity change, % at 10 µM; 0.3% of 360,000 active; AID 1224865; in the data active = activity change above about 30%, passing the limit was not always enough
IDE cell inh – cellular human IDE inhibition | P14735 | HEK cells, FAbetaB cleavage, fluorescence polarization | inhibition, % at 5.59 µM | 0.41% of 320,000 active;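 active = percent inhibition above the average of all tested compounds plus 3 SD, set per screening campaign, cut at about 16% in these data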;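 note: IDE supplied by intact live HEK cells; FP after avidin binding of uncleaved biotin substrate so inhibition keeps polarization high; 0% = DMSO wells and 100% = 60 µM reference IDE inhibitor Ii1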
Rpn11 inh conf – confirmation of human proteasome Rpn11 inhibitors; inhibition, % at 20 µM; AID 602318; 29% of 1,900 active; shares compounds with Rpn11 block; purified human 26S proteasome, Ub4-pepOG fluorescence polarization; proteasome pretreated with epoxomicin
MMP-2 counter – MMP-2 (human) inhibition counter-screen | shares compounds with Rpn11 block | 4% of 1,900 active | recombinant MMP-2, FRET peptide cleavage fluorescence | inhibition, % at 20 µM | AID 602330;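 note: human MMP-2 activated beforehand with APMA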
Thrombin FP – counter-screen for RPN11 inhibitors: inhibition of bovine thrombin | AID 602333 | 13% of 1,900 active | bovine thrombin cleavage of Ub4-pepOG, fluorescence polarization | inhibition, % at 20 µM | shares compounds with Rpn11 block;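 active = mean inhibition at least 40% at 20 µM, or signal 3 deviations below plate average, so some actives read negative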;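 note: plate controls were thrombin with DMSO for no effect and buffer wells lacking thrombin for full effect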
The depositor's hits bear a star; / = not tested or not shown. In the library only some 1.7% were active in any assay of this set; here they are far more common. Cut-off read from the data, not from the text of the source, unless noted: active = inhibition above about 40%; inactive = the rest.

SMILES | TPT1 inhibitor | Rpn11 block | IDE act | CSN deneddyl inh | HNF4A DNA FP | IDE cell inh | Rpn11 inh conf | MMP-2 counter | Thrombin FP
O=C1OC(C(Cl)(Cl)Cl)Nc2ccccc21 (stereo not given) | / | -0.4 | / | -1.4 | 0.1 | / | / | / | /
COC(=O)Cn1c(=NC(=O)c2nc3ccccc3s2)sc2cc(S(N)(=O)=O)ccc21 | 1.8 | 47.2* | 0.9 | 17.7 | -0.1 | -0.9 | -6.1 | 18.6 | -9.4
CC(C)(C)c1ccc(C(=O)N2CCC2(C)C(=O)Nc2cnc3ccccc3c2)cc1 (stereo not given) | / | -1.4 | / | 0.0 | 0.7 | / | / | / | /
Cc1ccc(S(=O)(=O)N/N=C/c2ccc(O)cc2O)cc1[N+](=O)[O-] | -4.2 | -7.2 | 3.8 | -1.0 | -0.6 | 8.8 | / | / | /
COc1nc(-c2ccccc2)ccc1-c1noc(-c2cccnc2)n1 | 4.3 | 44.2* | -4.6 | 1.4 | 9.4 | -2.5 | -6.0 | -23.8 | -7.3
N#CC1=C(N)Oc2cc(N)ccc2C1c1cc(Br)cs1 (stereo not given) | / | 72.9* | -6.7 | 19.8 | 17.1 | / | 1.2 | 17.8 | 27.2
CCCCCCN1C=C/C(=C\C=C(C#N)C#N)c2ccccc21 | 4.7 | 36.8 | 1.9 | 7.8 | 23.3 | 3.8 | / | / | /
Cc1cc([N+](=O)[O-])cc(C)c1OCC(=O)N/N=C/c1ccc(OC(=O)c2ccccc2Br)cc1 | 2.5 | -5.1 | -2.9 | 2.5 | 0.4 | 8.9 | / | / | /
COc1ccc(NC(=O)Nc2nnc(Cc3ccc(F)cc3)s2)cc1 | / | 59.3* | 0.6 | 14.9 | 16.1 | / | 26.6 | 2.1 | 26.6
CCN(CC)C(=O)c1cccc(-c2csc(C(C)(NC(C)=O)c3ccc(OC)cc3)n2)c1 (stereo not given) | / | 4.1 | / | 0.5 | 0.1 | / | / | / | /
COc1ccccc1CCn1cnc(Cc2ccccc2)c1C(C)C | / | / | / | 5.5 | 6.2 | / | / | / | /
Nc1ncnc(Sc2ccc(Cl)cc2)c1[N+](=O)[O-] | -0.7 | 44.4* | 1.3 | -4.2 | 3.8 | 4.1 | 0.7 | 28.4 | 8.0
O=S(=O)(Nc1ccon1)c1ccc(Br)s1 | 0.8 | 51.9* | 2.1 | 2.0 | 39.1* | -2.1 | 13.2 | -27.5 | 1.6
COc1ccc(C)c2sc(=NC(=O)c3ccccc3)n(C)c12 | -2.9 | 0.6 | 1.3 | -6.5 | 5.4 | 2.1 | / | / | /
CCOC(=O)Cn1c(=NC(=O)c2cc(-c3cccs3)nc3ccccc23)sc2cc(S(N)(=O)=O)ccc21 | 18.6 | 93.8* | 7.6 | 14.1 | 25.2 | 3.4 | 17.7 | -23.5 | 5.2
N#C/C(=C\c1ccc(O)c([N+](=O)[O-])c1)c1nc2ccccc2s1 | / | 44.9* | -3.2 | 10.5 | 21.0 | / | 42.1* | 71.8* | 15.2
COCCN1C(=O)COc2ccccc2C1C(=O)NC1CCCC1 (stereo not given) | / | / | / | 3.4 | -1.6 | / | / | / | /
COc1ccc(/C=C\c2onc(C)c2S(=O)(=O)N2CCC(C(=O)NCc3ccco3)CC2)cc1 | -0.2 | 1.9 | -0.1 | 2.6 | -6.3 | 4.0 | / | / | /
COc1ccc(CCNc2ccc(C(CC(N)=O)NC(=O)Cc3cccc4ccccc34)cc2[N+](=O)[O-])cc1 (stereo not given) | 14.6 | 42.1* | -3.0 | 11.7 | 33.2 | -1.4 | 52.1* | -21.1 | 30.2
Clc1ccc(/C=N/NC2=Nc3cccc4cccc2c34)cc1 | 12.7 | 28.4 | -7.8 | 15.5 | 22.1 | 4.0 | / | / | /
Cc1cc(/C=C(/C#N)c2nc3ccccc3[nH]2)c(C)n1-c1ccccc1C(=O)O | 23.6 | 54.7* | -6.5 | 29.8 | 4.6 | 11.4 | 74.9* | -3.2 | 50.8*
C=CCSc1nnc(NC(=O)c2cn(CC)c3nc(C)ccc3c2=O)s1 | 11.6 | 48.2* | -0.9 | 25.9 | 17.4 | -1.0 | 9.8 | -63.9 | 11.6
Nc1sccc1C(=O)NCCN1CCOCC1 | / | / | / | -1.1 | -3.6 | / | / | / | /
NC(=O)c1cc2ccccc2o/c1=N/NC(=O)c1cccs1 | 2.1 | -2.0 | -1.6 | -3.9 | -5.8 | 3.3 | / | / | /
COc1ccc(Cc2c(-c3ccccc3)nc3c(C)cc(Br)cn23)c(C)c1 | / | 63.0* | / | -0.9 | 11.7 | / | 15.7 | 46.9* | 9.8
SMILES | TPT1 inhibitor | Rpn11 block | IDE act | CSN deneddyl inh | HNF4A DNA FP | IDE cell inh | Rpn11 inh conf | MMP-2 counter | Thrombin FP
CCCCCCCCCCOC(=O)Cn1c(COc2ccccc2)[n+](C)c2ccccc21 | -5.4 | -4.3 | 8.1 | 2.4 | 7.3 | 0.1 | / | / | /
COC1=CC(=O)OC(c2ccc(C#N)cc2)C1 (stereo not given) | / | / | / | 2.4 | 5.9 | / | / | / | /
CCOC(=O)c1cc(=O)nc(N)s1 | / | -4.0 | / | 3.6 | -3.6 | / | / | / | /
O=C(COc1ccc(F)cc1)NN1C(=O)CSC1=S | 2.3 | 67.3* | -7.6 | 24.1 | 36.1 | 2.4 | -9.9 | 20.8 | -13.0
CCN(CC)CC(=O)n1c2c(c3ccccc31)CCCC2 | 3.2 | 9.0 | 3.4 | 1.0 | -0.2 | -2.7 | / | / | /
Cc1ccc(C(=O)O)cc1-c1ccc(C=C2C(=O)c3ccccc3C2=O)o1 | 30.2* | 99.3* | 5.4 | 27.4 | -11.1 | 4.5 | 16.1 | -43.2 | 7.0
CCCCCCCC(=O)Nc1ccc(C(=O)N/N=C/c2cccc([N+](=O)[O-])c2)cc1 | -7.1 | 37.5* | 1.0 | 3.9 | -7.1 | 1.6 | 2.7 | -33.6 | -10.9
COc1ccc(S(=O)(=O)N2CCN(Cc3ccc4c(c3)OCO4)CC2)cc1F | 0.3 | -2.0 | 1.9 | -2.2 | -1.9 | 0.6 | / | / | /
CCOC(=O)[C@@H](C)N(C(=O)OC(C)(C)C)S(=O)(=O)N(Cc1ccccc1)[C@H](C(=O)OC)C(C)C | / | -0.8 | 5.8 | -1.2 | 3.6 | / | / | / | /
Cn1ccc2cc(NC(=O)Nc3cccnc3)ccc21 | -2.5 | 66.1* | 3.3 | 9.8 | -1.2 | 2.6 | 8.1 | -21.1 | -1.9
O=C1NC(=O)c2c(Br)c(Br)c(Br)c(Br)c21 | / | -12.4 | 0.7 | 0.9 | 0.6 | / | / | / | /
CC(C)=CCC[C@H](C)C[C@@H]1Cc2[nH][nH]c(=O)c2[C@H](c2ccc(F)cc2)O1 | / | / | / | -4.0 | -1.8 | / | / | / | /
O=c1c2c3nc4ccccc4nc3n(-c3ccc4c(c3)OCCO4)c2ncn1C1CCCC1 | 0.7 | 128.5* | 5.0 | 1.0 | 15.5 | -1.6 | -1.6 | -13.2 | -17.5
CCOC(=O)c1c(NC(=S)Nc2ccccc2)sc2c1CC(C)(C)SC2 | 22.5 | 41.9* | -1.8 | 17.9 | 11.5 | -1.8 | 7.8 | 80.6* | -10.9
O=C(Cn1nnc(-c2ccc(Cl)cc2)n1)N1CCN(C(=O)c2ccco2)CC1 | / | 1.4 | 5.4 | -6.0 | -2.5 | -2.5 | / | / | /
COC(=O)c1ccc(N2NC(=O)/C(=C/c3cc(OC)c(OC)c(OC)c3)C2=O)cc1 | 0.7 | 1.4 | -1.9 | 3.4 | -6.0 | -0.7 | / | / | /
CCn1c(O)c(/C=C/C=C/C=Nc2ccccc2)sc1=S | 11.6 | 37.9 | 1.8 | 11.4 | 18.1 | -3.3 | / | / | /
O=C1/C(=C/c2cccs2)SC(=S)N1NS(=O)(=O)c1ccccc1 | 3.5 | 3.9 | -2.0 | 33.3 | -9.3 | 0.4 | / | / | /

Assay outcomes as filed in PubChem.
